EBV gp42 block – blocks Epstein-Barr virus glycoprotein 42 binding; Q1HVG2; Fluorescence polarization binding assay, mP read-out; inhibition, % (tested at 21.74 µM); 0.42% of 220,000 active; AID 1085; in the data active = inhibition above about 50%
Target sequence (Q1HVG2 whole entry, looked up): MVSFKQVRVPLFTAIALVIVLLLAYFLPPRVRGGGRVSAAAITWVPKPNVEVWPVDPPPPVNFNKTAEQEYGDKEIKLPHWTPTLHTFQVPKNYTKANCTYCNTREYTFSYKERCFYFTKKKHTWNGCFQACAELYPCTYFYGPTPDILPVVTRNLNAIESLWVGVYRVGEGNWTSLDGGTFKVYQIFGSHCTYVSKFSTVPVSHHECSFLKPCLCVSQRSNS
Runt-SMMHC FRET – blocks binding of human RUNX1 Runt domain to CBFb-SMMHC | AID 1434 | inhibition, % at 20 µM | Q01196+Q13951 | Cerulean-Runt/Venus-CBFb-SMMHC FRET ratio 530/480, 1 h | 0.74% of 220,000 active;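 active = mean inhibition across duplicate retests at 20 µM reaching about 50%, limit read from the data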;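 note: inhibitors lower the FRET ratio by blocking Runt binding to CBFb-SMMHC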
MEX-5 binding – C. elegans MEX-5 TCR-2 RNA binding activity | Q9XUB2 | MEX-5/FITC-TCR2 RNA binding, fluorescence polarization; active compounds read low | activity score (negative = inhibition of binding), % at 10 µM | 0.38% of 300,000 active;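 active = inhibition past about -25% in most replicates, and total fluorescence under double the plate's negative control median, limit read from the data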
LANA-H2B inh – blocks KSHV LANA binding to histone H2A/H2B. Q9QR71. cell-free LANA-H2A/H2B peptide, fluorescence polarization. inhibition, % (concentration not given with the values). 0.6% of 320,000 active. AID 2629; in the data active = inhibition mostly above about 10%, no sharp cut-off; inactive = mostly below about 6.7%
Runt-CBFb FRET – inhibitors of human RUNX1 Runt domain binding to CBFb; Cerulean-Runt/Venus-CBFb FRET ratio 530/480, 1 h; inhibition, % at 20 µM; 0.46% of 220,000 active; AID 1496;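 active = inhibition over about 50% at 20 µM in the single-dose screen, limit read from the data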
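Measured by: fluorescence energy transfer, 422 nm excitation, 530/480 nm emission; Assay system: Cerulean-Runt domain; Medium: Tris pH 7.5 buffer with BSA; Measure: loss of energy transfer signal; Controls: 5 µM unlabeled CBFb as full-inhibition high control; Incubation: protein complex preformed 1 h, compound exposure 1 h, room temperature, dark.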
RanGTP-Impb inh – inhibitors of RanGTP-importin-beta interaction, primary screen, biochemical, FRET, CFP-Ran, YFP-importin-beta, homogeneous | inhibition, % (concentration not given with the values) | cell-free CFP-Ran/YFP-importin-beta FRET ratio | 1.1% of 300,000 active;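 active = more than half of the replicate wells show a fall in the fluorescence ratio signal beyond about 16%, limit read from the data, passing the limit was not always enough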
YIC counter – counter-screen YIC FRET for RanGTP-importin-beta inhibitors | 40% of 1,000 active | AID 435026 | shares compounds with RanGTP-Impb inh | IC50, µM | Purified YIC probe, intramolecular FRET ratio YFP/CFP;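 active = fitted half-maximal inhibitory concentration no more than tenfold above the top dose tested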
Large screens that a line does not name were inactive (follow-up assays come after a bar, where shown). This is a sample that favours compounds with a hit; in the whole collection about 2.4% have one here.

O=S(=O)(N/N=C\c1ccc(-c2ccccc2Cl)o1)c1ccccc1	none
CC(C)=C(C#N)c1nc2ccccc2s1	none
CN(C)c1oc(-c2cccs2)nc1C#N	RanGTP-Impb inh 24 | YIC counter inactive
O=C(N/N=C/c1ccc(-c2ccccc2Cl)o1)c1ccccc1	RanGTP-Impb inh 21 | YIC counter inactive
O=C(O)C1CCCCC1C(=O)NCc1ccncc1 (configuration not stated)	none
CCNc1nnc(CSc2nc3ccccc3s2)s1	RanGTP-Impb inh 18 | YIC counter inactive
S=C1NCCNC(=S)NCCOCCOCCN1	none
CCN(CC)CCNC(=O)c1ccc(NC(=O)c2c(C)nn(-c3ccc(F)cc3)c2Cl)cc1	none (no result: EBV gp42 block, Runt-SMMHC FRET, Runt-CBFb FRET)
Cc1sc2c(c1C)C(=O)NC(c1ccccc1F)N2 (configuration not stated)	RanGTP-Impb inh 24 | YIC counter inactive
COc1cccc(/C=C2/SC(=S)N(CCCC(=O)Nc3ccc(O)cc3)C2=O)c1	none (no result: EBV gp42 block, Runt-SMMHC FRET, Runt-CBFb FRET)
CCCC(NC(=O)C(C)NC(=O)CO/N=C1\C=C2CCC3C4CCC(C(C)=O)[C@@]4(C)CCC3[C@@]2(C)CC1)C(=O)O (some centres not stated)	none (no result: EBV gp42 block, Runt-SMMHC FRET, Runt-CBFb FRET)
O=C(c1ccc([N+](=O)[O-])cc1)N1CCSC1c1cccc(Cl)c1 (configuration not stated)	none
NC(=O)c1ccc(F)cc1	RanGTP-Impb inh 17 (no result: Runt-SMMHC FRET, Runt-CBFb FRET) | YIC counter inactive
N#Cc1c(N)sc2c1CCCCCC2	none
Cc1c(CC(=O)N2CCN(C(=O)C3COc4ccccc4O3)CC2)c(=O)oc2cc(O)c(Cl)cc12 (configuration not stated)	RanGTP-Impb inh 44 (no result: EBV gp42 block, Runt-SMMHC FRET, Runt-CBFb FRET) | YIC counter 2.9
Cc1cc(Cl)ccc1OCC(=O)NCC(c1cccs1)N1CCOCC1 (configuration not stated)	none (no result: EBV gp42 block, Runt-SMMHC FRET, Runt-CBFb FRET)
COc1cc(OC)cc(-c2cc3nc(C)cc(N4CCN(C(=O)c5ccco5)CC4)n3n2)c1	RanGTP-Impb inh 29 | YIC counter 3.7
O=C(Cn1nnc2ccccc21)N/N=C\c1cccs1	RanGTP-Impb inh 22 | YIC counter inactive
O=C(NC(=S)Nc1cccc(S(=O)(=O)NC2=NCCC2)c1)c1cc(-c2ccco2)nc2ccccc12	none
Cc1ccc2nc(NCC(=O)O)nc(-c3ccccc3)c2c1	RanGTP-Impb inh 22 | YIC counter 48
COC(=O)C1=C(C)N(c2ccccc2)C(=S)NC1c1ccccc1C(F)(F)F (configuration not stated)	none
COc1ccc(-c2nc(/C=C3\C(C)=Nc4ccccc43)c(O)o2)cc1	RanGTP-Impb inh 28 | YIC counter inactive
CCC(C)OC(=O)C[N+](C)(C)CCOC1CC2CCC1(C)C2(C)C (configuration not stated)	RanGTP-Impb inh 22 | YIC counter inactive
CC1Cc2cc(/C(O)=C3/C(=O)C(=O)N(Cc4ccncc4)C3c3ccc(N(C)C)cc3)ccc2O1 (configuration not stated)	RanGTP-Impb inh 22 (no result: EBV gp42 block, Runt-SMMHC FRET, Runt-CBFb FRET) | YIC counter inactive
N#CC1=C(N)SC(N)=C(C#N)C1CCc1ccccc1	RanGTP-Impb inh inconclusive
COc1cc(/C(O)=C(\C#N)c2nc3ccccc3[nH]2)cc(OC)c1OC	RanGTP-Impb inh 40 (no result: EBV gp42 block, Runt-SMMHC FRET, Runt-CBFb FRET) | YIC counter 7.4
COC(=O)Cc1c(C)c2ccc(OC(=O)c3ccco3)cc2oc1=O	none
COc1cc(/C=N/NC(=O)c2cc(C)oc2C)ccc1O	RanGTP-Impb inh 24 | YIC counter inactive
COC(=O)Cc1c(C)c2cc(Cl)c(OC(=O)c3ccco3)cc2oc1=O	Runt-SMMHC FRET 141, Runt-CBFb FRET 98, RanGTP-Impb inh 47 | YIC counter 21
Cc1ccc(C2NC(=O)c3c(sc(C)c3C)N2)c(O)c1 (configuration not stated)	RanGTP-Impb inh 24 | YIC counter inactive
O=C1NC(c2cccc([N+](=O)[O-])c2)Oc2ccccc21 (configuration not stated)	RanGTP-Impb inh 22 | YIC counter inactive
Cc1nn(Cc2cccc(C(=O)N3N=C(C(F)F)CC3(O)C(F)F)c2)c(C)c1[N+](=O)[O-] (configuration not stated)	none
CCOC(=O)C1=C(COC(=O)CCOc2ccc(C)cc2)NC(=O)NC1C (configuration not stated)	none (no result: EBV gp42 block, Runt-SMMHC FRET, Runt-CBFb FRET)
Cc1ccc(C(=O)Nc2ncc(Cc3ccc(F)cc3)s2)o1	RanGTP-Impb inh 28 | YIC counter inactive

Compound activity as filed in PubChem.
